# Laboratory results from ChEMBL document CHEMBL2311431, “Synthesis and biological evaluation of some 5-arylidene-2-(1,3-thiazol-2-ylimino)-1,3-thiazolidin-4-ones as dual anti-inflammatory/antimicrobial agents” (Bioorg Med Chem, 2013).
# Tested on: Micrococcus flavus
# Test: Antibacterial activity against Micrococcus flavus ATCC 10240 after 24 hr by microdilution test
# Type: functional
# Conditions: ATCC 10240, 24 h
# Summary of the method: (§1)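 Broth microdilution in LB medium, about 1.0×10^4 cfu per well; compounds from 1 mg/ml stocks in 5% DMSO. Incubated 24 h. MIC is the lowest concentration with no visible growth under a binocular microscope. Run in duplicate, repeated three times.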
row,SMILES,MIC
1,O=C1N/C(=N\c2nccs2)S/C1=C\c1ccc(Br)cc1,27.3 µM

# Tested on: Talaromyces funiculosus
# Test: Antifungal activity against Penicillium funiculosum ATCC 36839 after 72 hrs by serial dilution technique
# Type: functional
# Conditions: ATCC 36839, 72 h
# Summary of the method: (§2)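 Serial dilution in malt broth; compounds from 1 mg/ml stocks in 5% DMSO; 72 h at 28 °C. MIC is the lowest concentration with no visible growth under a binocular microscope. Run in duplicate, repeated three times.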
row,SMILES,MIC
1,O=C1N/C(=N\c2nccs2)S/C1=C\c1ccc(Br)cc1,20.5 µM

# Biological target: not listed separately
# Test: Inhibition of soybean lipoxygenase assessed as inhibition of sodium linolate conversion to 13-hydroperoxylinoleic acid after 4 mins by spectrophotometry
# Parameters: species or system Glycine max
# Conditions: read-out: IC50
row,SMILES,IC50
1,O=C1N/C(=N\c2nccs2)S/C1=C\c1ccc(Br)cc1,66 µM

# Tested on: Mus musculus
# Test: Acute toxicity in AKR mouse up to 0.5 mmol/kg, ip
# Type: organism-based
# Conditions: in vivo
row,SMILES,Activity
1,O=C1N/C(=N\c2nccs2)S/C1=C\c1ccc(Br)cc1,Non-toxic

# Biological target: T1, Prostaglandin G/H synthase 1 (Ovis aries) (UniProt P05979)
# T1 sequence (whole entry): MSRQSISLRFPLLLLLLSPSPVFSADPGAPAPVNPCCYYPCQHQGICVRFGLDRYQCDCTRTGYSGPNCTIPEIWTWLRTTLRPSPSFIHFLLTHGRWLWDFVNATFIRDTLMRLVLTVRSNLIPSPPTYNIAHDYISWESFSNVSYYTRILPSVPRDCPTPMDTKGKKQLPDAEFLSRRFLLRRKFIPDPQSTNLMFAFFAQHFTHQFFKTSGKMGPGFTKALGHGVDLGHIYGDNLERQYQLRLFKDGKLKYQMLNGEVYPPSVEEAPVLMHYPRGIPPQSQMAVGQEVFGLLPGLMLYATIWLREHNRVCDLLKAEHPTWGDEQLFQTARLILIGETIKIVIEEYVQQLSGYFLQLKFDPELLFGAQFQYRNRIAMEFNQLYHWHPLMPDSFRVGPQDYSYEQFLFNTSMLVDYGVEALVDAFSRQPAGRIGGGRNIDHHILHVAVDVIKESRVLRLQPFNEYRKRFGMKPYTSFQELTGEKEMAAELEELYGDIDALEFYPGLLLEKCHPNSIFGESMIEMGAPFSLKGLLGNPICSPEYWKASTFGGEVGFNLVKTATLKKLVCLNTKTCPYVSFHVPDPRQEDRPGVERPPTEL
# Test: Inhibition of ovine COX1 assessed as inhibition of PGF2a production by enzyme immunoassay
# Parameters: concentration or dose not given beside the values
# Conditions: concentration not given here
# Summary of the method: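 Ovine COX-1 from a commercial screening kit, tested with 0.1 µM arachidonic acid, which is below the saturating level. COX-derived PGH2 is reduced by SnCl2 to PGF2a, quantified by enzyme immunoassay with a broad prostaglandin antibody. At least triplicate.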
row,SMILES,inhibition
1,O=C1N/C(=N\c2nccs2)S/C1=C\c1ccc(Br)cc1,67%

# Tested on: Aspergillus niger
# Test: Antifungal activity against Aspergillus niger ATCC 6275 after 72 hrs by serial dilution technique
# Type: functional
# Conditions: ATCC 6275, 72 h
# Summary of the method: as §2
row,SMILES,MIC
1,O=C1N/C(=N\c2nccs2)S/C1=C\c1ccc(Br)cc1,13.7 µM

# Tested on: Escherichia coli
# Test: Bactericidal activity against Escherichia coli ATCC 35210 after 72 hrs by serial subcultivation method
# Type: functional
# Conditions: ATCC 35210, 72 h
row,SMILES,MBC
1,O=C1N/C(=N\c2nccs2)S/C1=C\c1ccc(Br)cc1,54.6 µM

# Tested on: Aspergillus flavus
# Test: Antifungal activity against Aspergillus flavus ATCC 9643 after 72 hrs by serial dilution technique
# Type: functional
# Conditions: ATCC 9643, 72 h
# Summary of the method: as §2
row,SMILES,MIC
1,O=C1N/C(=N\c2nccs2)S/C1=C\c1ccc(Br)cc1,13.7 µM

# Tested on: Mus musculus
# Test: Antiinflammatory activity in AKR mouse assessed as inhibition of carrageenan-induced paw edema at 0.01 mmol/kg, ip measured after 3.5 hrs of carrageenan-challenge
# Type: functional
# Conditions: not given
# Summary of the method: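 AKR mice of both sexes (pregnant females excluded), 6-10 per group, fasted during the experiment. Edema induced by intradermal 0.05 mL of 2% carrageenin into the right hind paw. Compound given at 0.01 mmol/kg ip, suspended in water with Tween-80, at the same time as carrageenin.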
row,SMILES,inhibition in vivo at 10 µmol/kg
1,O=C1N/C(=N\c2nccs2)S/C1=C\c1ccc(Br)cc1,42.2%

# Tested on: Listeria monocytogenes
# Test: Bactericidal activity against Listeria monocytogenes NCTC 7973 after 72 hrs by serial subcultivation method
# Type: functional
# Conditions: NCTC 7973, 72 h
row,SMILES,MBC
1,O=C1N/C(=N\c2nccs2)S/C1=C\c1ccc(Br)cc1,54.6 µM

# Tested on: Aspergillus niger
# Test: Fungicidal activity against Aspergillus niger ATCC 6275 after 72 hrs by serial subcultivation method
# Type: functional
# Conditions: ATCC 6275, 72 h
row,SMILES,MFC
1,O=C1N/C(=N\c2nccs2)S/C1=C\c1ccc(Br)cc1,27.3 µM

# Tested on: Pseudomonas aeruginosa
# Test: Bactericidal activity against Pseudomonas aeruginosa ATCC 27853 after 72 hrs by serial subcultivation method
# Type: functional
# Conditions: ATCC 27853, 72 h
row,SMILES,MBC
1,O=C1N/C(=N\c2nccs2)S/C1=C\c1ccc(Br)cc1,54.6 µM

# Tested on: Staphylococcus aureus
# Test: Antibacterial activity against Staphylococcus aureus ATCC 6538 after 24 hr by microdilution test
# Type: functional
# Conditions: ATCC 6538, 24 h
# Summary of the method: as §1
row,SMILES,MIC
1,O=C1N/C(=N\c2nccs2)S/C1=C\c1ccc(Br)cc1,13.7 µM

# Tested on: Micrococcus flavus
# Test: Bactericidal activity against Micrococcus flavus ATCC 10240 after 72 hrs by serial subcultivation method
# Type: functional
# Conditions: ATCC 10240, 72 h
row,SMILES,MBC
1,O=C1N/C(=N\c2nccs2)S/C1=C\c1ccc(Br)cc1,54.6 µM

# Tested on: Aspergillus fumigatus
# Test: Antifungal activity against Aspergillus fumigatus after 72 hrs by serial dilution technique
# Type: functional
# Conditions: not given
# Summary of the method: as §2
row,SMILES,MIC
1,O=C1N/C(=N\c2nccs2)S/C1=C\c1ccc(Br)cc1,13.7 µM

# Tested on: Aspergillus flavus
# Test: Fungicidal activity against Aspergillus flavus ATCC 9643 after 72 hrs by serial subcultivation method
# Type: functional
# Conditions: ATCC 9643, 72 h
row,SMILES,MFC
1,O=C1N/C(=N\c2nccs2)S/C1=C\c1ccc(Br)cc1,27.3 µM

# Tested on: Trichoderma viride
# Test: Fungicidal activity against Trichoderma viride IAM 5061 after 72 hrs by serial subcultivation method
# Type: functional
# Conditions: IAM 5061, 72 h
row,SMILES,MFC
1,O=C1N/C(=N\c2nccs2)S/C1=C\c1ccc(Br)cc1,27.3 µM

# Tested on: Bacillus cereus
# Test: Antibacterial activity against Bacillus cereus clinical isolate after 24 hr by microdilution test
# Type: functional
# Conditions: not given
# Summary of the method: as §1
row,SMILES,MIC
1,O=C1N/C(=N\c2nccs2)S/C1=C\c1ccc(Br)cc1,20.5 µM

# Tested on: Pseudomonas aeruginosa
# Test: Antibacterial activity against Pseudomonas aeruginosa ATCC 27853 after 24 hr by microdilution test
# Type: functional
# Conditions: ATCC 27853, 24 h
# Summary of the method: as §1
row,SMILES,MIC
1,O=C1N/C(=N\c2nccs2)S/C1=C\c1ccc(Br)cc1,27.3 µM

# Tested on: Trichoderma viride
# Test: Antifungal activity against Trichoderma viride IAM 5061 after 72 hrs by serial dilution technique
# Type: functional
# Conditions: IAM 5061, 72 h
# Summary of the method: as §2
row,SMILES,MIC
1,O=C1N/C(=N\c2nccs2)S/C1=C\c1ccc(Br)cc1,13.7 µM

# Tested on: Escherichia coli
# Test: Antibacterial activity against Escherichia coli ATCC 35210 after 24 hr by microdilution test
# Type: functional
# Conditions: ATCC 35210, 24 h
# Summary of the method: as §1
row,SMILES,MIC
1,O=C1N/C(=N\c2nccs2)S/C1=C\c1ccc(Br)cc1,27.3 µM

# Tested on: Aspergillus fumigatus
# Test: Fungicidal activity against Aspergillus fumigatus after 72 hrs by serial subcultivation method
# Type: functional
# Conditions: not given
row,SMILES,MFC
1,O=C1N/C(=N\c2nccs2)S/C1=C\c1ccc(Br)cc1,27.3 µM

# Tested on: Talaromyces funiculosus
# Test: Fungicidal activity against Penicillium funiculosum ATCC 36839 after 72 hrs by serial subcultivation method
# Type: functional
# Conditions: ATCC 36839, 72 h
row,SMILES,MFC
1,O=C1N/C(=N\c2nccs2)S/C1=C\c1ccc(Br)cc1,27.3 µM

# Tested on: Penicillium ochrochloron
# Test: Fungicidal activity against Penicillium ochrochloron ATCC 9112 after 72 hrs by serial subcultivation method
# Type: functional
# Conditions: ATCC 9112, 72 h
row,SMILES,MFC
1,O=C1N/C(=N\c2nccs2)S/C1=C\c1ccc(Br)cc1,27.3 µM

# Tested on: Listeria monocytogenes
# Test: Antibacterial activity against Listeria monocytogenes NCTC 7973 after 24 hr by microdilution test
# Type: functional
# Conditions: NCTC 7973, 24 h
# Summary of the method: as §1
row,SMILES,MIC
1,O=C1N/C(=N\c2nccs2)S/C1=C\c1ccc(Br)cc1,27.3 µM

# Tested on: Staphylococcus aureus
# Test: Bactericidal activity against Staphylococcus aureus ATCC 6538 after 72 hrs by serial subcultivation method
# Type: functional
# Conditions: ATCC 6538, 72 h
row,SMILES,MBC
1,O=C1N/C(=N\c2nccs2)S/C1=C\c1ccc(Br)cc1,27.3 µM

# Tested on: Bacillus cereus
# Test: Bactericidal activity against Bacillus cereus clinical isolate after 72 hrs by serial subcultivation method
# Type: functional
# Conditions: not given
row,SMILES,MBC
1,O=C1N/C(=N\c2nccs2)S/C1=C\c1ccc(Br)cc1,54.6 µM

# Tested on: Penicillium ochrochloron
# Test: Antifungal activity against Penicillium ochrochloron ATCC 9112 after 72 hrs by serial dilution technique
# Type: functional
# Conditions: ATCC 9112, 72 h
# Summary of the method: as §2
row,SMILES,MIC
1,O=C1N/C(=N\c2nccs2)S/C1=C\c1ccc(Br)cc1,13.7 µM
